Assay type in all cases: functional
The subject of assay [1] is A549. In words: Cytotoxicity against human A549 cells by SRB method. The method in brief:
(§1)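 Human tumour lines (breast MDA-MB-231, lung A-549, colon HT-29) seeded in 96-well plates and left 24 h, then given vehicle or compound at 10 to 0.0026 µg/mL (10 dilutions) for 72 h. Read-out by SRB: PBS washes, 1% glutaraldehyde fix 15 min, 0.4% SRB in 1% acetic acid 30 min RT, dye extracted into 10 mM Tris base, A490. A time-zero plate was read before treatment.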

Assay [2] relates to HT-29. As to the kind of experiment: Cytotoxicity against human HT29 cells by SRB method. The conditions noted are these: for CC50: read-out: LC50 (the source's name). The essentials: as §1
Assay [3] relates to MDA-MB-231. In words: Cytotoxicity against human MDA-MB-231 cells by SRB method. The essentials:
as §1

[4] abbreviates: read-out: LC50 (the source's name).

For the compound `COc1c(C)c(O)c2c(c1O)[C@@H]1C3=Cc4c(OC(C)=O)c(C)c5c(c4[C@H](COCc4ccccc4)N3[C@@H](C#N)[C@H](C2=O)N1C)OCO5`, in assay [1], the GI50 amounted to 6.57 µM. Besides, in assay [2], growth was halved (GI50) at 4.06 µM, net growth stopped (TGI) at 6.72 µM and the CC50 was 14.5 µM. The same compound returned a GI50 in assay [3] of 5.63 µM.

Consider `C/C=C(/C)C(=O)OC[C@H]1C2=C(C=C3[C@H]4c5c(O)c(OC)c(C)c(O)c5C(=O)[C@@H](C(=O)N31)N4C)C(=O)C(C)=C(OC)C2=O` [CRIBROSTATIN 5], for which the values for the GI50 in assay [1], in assay [2] and in assay [3] were 7.09 µM, 6.74 µM and 4.49 µM, respectively. The total growth inhibition concentration (TGI) turned out to be 11.6 µM in assay [1] and 7.43 µM in assay [2].

For the compound `C/C=C(/C)C(=O)OC[C@H]1c2c(c(OC(C)=O)c(C)c3c2OCO3)C=C2[C@H]3c4c(O)c(OC)c(C)c(O)c4C(=O)[C@@H](C(=O)N21)N3C`, the GI50 in assay [1] was found to be 7.73 µM; in assay [2] it was 11.1 µM; in assay [3], 14 µM.

`COc1c(C)cc2c(c1OCc1ccccc1)[C@@H]1C3=Cc4c(OC(C)=O)c(C)c(OC)c(OC)c4[C@H](COCc4ccccc4)N3[C@@H](C#N)[C@H](C2)N1C`: the concentration for 50% growth inhibition (GI50) in assay [1] was 0.24 µM; in assay [2] it was 0.2 µM; in assay [3], 0.26 µM. Moreover, the total growth inhibition concentration (TGI) came out at 0.3 µM in assay [1], 0.26 µM in assay [2] and 0.35 µM in assay [3]. Moreover, the figures for the CC50 in assay [1] (setting [4]), in assay [2] and in assay [3] (setting [4]) were 0.41 µM, 0.36 µM and 0.48 µM, respectively.

These data come from ChEMBL document CHEMBL1144821, “Synthesis and cytotoxic evaluation of some cribrostatin-ecteinascidin analogues” (2008).
